Measured values reported in ChEMBL document CHEMBL1131147, “7-Arylidenenaltrexones as selective delta1 opioid receptor antagonists” (J Med Chem, 1998).

Key:
[1] = Relative affinity for delta and kappa receptors
Procedure, shortened: (§1)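 Selectivity ratio = DADLE IC50 ratio (MVD) divided by morphine or EK IC50 ratio (GPI), with 100 nM antagonist. Where an IC50 ratio was below or near unity, a value of 1 was used.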

[2] = target: Delta-type opioid receptor (Mus musculus) (UniProt P32300); test: Antagonism of antinociceptive effect of DPDPE against delta 1 opioid receptor in male ICR mice at a sc dose of 16 umol/kg; assay type: functional, organism-based
Chain of Delta-type opioid receptor (Mus musculus) (P32300 whole entry): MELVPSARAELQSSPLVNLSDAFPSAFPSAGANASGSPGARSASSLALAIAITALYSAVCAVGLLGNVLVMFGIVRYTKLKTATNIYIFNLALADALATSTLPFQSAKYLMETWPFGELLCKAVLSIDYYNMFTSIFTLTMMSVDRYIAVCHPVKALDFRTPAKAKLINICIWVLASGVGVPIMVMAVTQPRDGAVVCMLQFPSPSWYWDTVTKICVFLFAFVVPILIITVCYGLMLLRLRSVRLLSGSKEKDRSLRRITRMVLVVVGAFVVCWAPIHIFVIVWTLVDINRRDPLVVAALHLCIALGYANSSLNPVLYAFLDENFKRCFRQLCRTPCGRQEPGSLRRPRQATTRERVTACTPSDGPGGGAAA
Procedure, shortened: (§2)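 Male ICR mice, tail-flick antinociception. Antagonist given sc at the stated dose (µmol/kg), pretreatment timed so peak antagonism coincides with the agonist's peak antinociceptive response. Agonists: DPDPE (δ1), DSLET (δ2), morphine (µ), U50488 (κ). ED50 ratio = agonist ED50 with sc antagonist divided by control ED50, with 95% confidence limits.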

[3] = target: Mu-type opioid receptor (Mus musculus) (UniProt P42866); test: Antagonism of antinociceptive effect of morphine against Opioid receptor mu 1 in male ICR mice at a sc dose of 16 umol/kg; assay type: functional, organism-based; procedure, shortened: as §2
Chain of Mu-type opioid receptor (Mus musculus) (P42866 whole entry): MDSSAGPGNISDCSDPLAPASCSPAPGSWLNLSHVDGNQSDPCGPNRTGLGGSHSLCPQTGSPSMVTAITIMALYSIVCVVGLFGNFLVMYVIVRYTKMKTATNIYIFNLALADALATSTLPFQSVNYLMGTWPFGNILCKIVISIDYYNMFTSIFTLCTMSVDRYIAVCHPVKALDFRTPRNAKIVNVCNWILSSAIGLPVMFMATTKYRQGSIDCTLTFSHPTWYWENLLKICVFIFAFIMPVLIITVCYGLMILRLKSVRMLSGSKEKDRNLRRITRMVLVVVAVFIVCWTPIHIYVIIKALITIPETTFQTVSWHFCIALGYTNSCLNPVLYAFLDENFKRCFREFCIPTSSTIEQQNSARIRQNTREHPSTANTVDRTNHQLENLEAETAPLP

[4] = target: Delta-type opioid receptor (Mus musculus) (UniProt P32300); test: Antagonism of antinociceptive effect of DSLET against delta 2 opioid receptor in male ICR mice at a sc dose of 16 umol/kg; assay type: functional, organism-based; procedure, shortened: as §2
[5] = target: Mu-type opioid receptor (Cavia porcellus) (UniProt P97266); test: Inhibition of morphine binding to Opioid receptor mu 1 of guinea pig ileal longitudinal muscle
Chain of Mu-type opioid receptor (Cavia porcellus) (P97266 whole entry): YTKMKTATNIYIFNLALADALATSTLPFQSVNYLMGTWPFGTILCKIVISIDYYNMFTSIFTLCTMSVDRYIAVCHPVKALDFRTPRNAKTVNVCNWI
Procedure, shortened: (§3)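 Electrically stimulated smooth muscle: guinea pig ileal longitudinal muscle with morphine or ethylketazocine, mouse vas deferens with DADLE. Antagonist 100 nM incubated 15 min (30 min in footnoted cases) before agonist. IC50 ratio = agonist IC50 with antagonist divided by control IC50 in the same preparation; mean ± SEM, n shown.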

[6] = target: Delta-type opioid receptor (Mus musculus) (UniProt P32300); test: Inhibition of DADLE binding to Opioid receptor delta 1 of mouse vas deferens; procedure, shortened: as §3
[7] = target: Kappa-type opioid receptor (Mus musculus) (UniProt P33534); test: Antagonism of antinociceptive effect of U-50,488 against Opioid receptor kappa 1 in male ICR mice at a sc dose of 16 umol/kg; assay type: functional, organism-based; procedure, shortened: as §2
Chain of Kappa-type opioid receptor (Mus musculus) (P33534 whole entry): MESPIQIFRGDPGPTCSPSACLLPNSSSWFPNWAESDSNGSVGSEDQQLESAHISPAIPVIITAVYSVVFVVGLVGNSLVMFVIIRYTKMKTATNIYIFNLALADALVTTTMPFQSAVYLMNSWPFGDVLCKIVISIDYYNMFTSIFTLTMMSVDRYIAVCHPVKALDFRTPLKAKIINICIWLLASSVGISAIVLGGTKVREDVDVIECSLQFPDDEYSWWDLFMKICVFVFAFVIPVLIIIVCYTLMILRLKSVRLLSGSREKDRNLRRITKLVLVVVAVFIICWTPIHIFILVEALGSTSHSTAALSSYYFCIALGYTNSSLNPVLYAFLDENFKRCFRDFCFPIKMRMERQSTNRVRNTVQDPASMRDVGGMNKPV

[8] = target: Kappa-type opioid receptor (Cavia porcellus) (UniProt P41144); test: Inhibition of ethylketazocine binding to Opioid receptor kappa 1 of guinea pig ileal longitudinal muscle; procedure, shortened: as §3
Chain of Kappa-type opioid receptor (Cavia porcellus) (P41144 whole entry): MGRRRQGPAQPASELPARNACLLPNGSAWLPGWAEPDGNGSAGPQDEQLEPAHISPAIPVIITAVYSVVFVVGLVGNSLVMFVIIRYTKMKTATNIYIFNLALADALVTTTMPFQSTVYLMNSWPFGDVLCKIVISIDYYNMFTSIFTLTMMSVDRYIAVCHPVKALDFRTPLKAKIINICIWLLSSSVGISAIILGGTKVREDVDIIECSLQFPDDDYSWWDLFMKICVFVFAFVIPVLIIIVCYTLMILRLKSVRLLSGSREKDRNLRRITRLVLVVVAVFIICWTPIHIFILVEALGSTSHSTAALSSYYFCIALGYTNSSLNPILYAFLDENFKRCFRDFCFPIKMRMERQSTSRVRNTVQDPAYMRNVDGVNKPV

[9] = Relative affinity for delta and mu receptors; procedure, shortened: as §1
[10] = target: Kappa-type opioid receptor (Mus musculus) (UniProt P33534); test: Antagonism of antinociceptive effect of U-50,488 against Opioid receptor kappa 1 in male ICR mice at a sc dose of 5 umol/kg; assay type: functional, organism-based; procedure, shortened: as §2
[11] = target: Delta-type opioid receptor (Mus musculus) (UniProt P32300); test: Antagonism of antinociceptive effect of DSLET against delta 2 opioid receptor in male ICR mice at a sc dose of 5 umol/kg; assay type: functional, organism-based; procedure, shortened: as §2
[12] = target: Delta-type opioid receptor (Mus musculus) (UniProt P32300); test: Antagonism of antinociceptive effect of DPDPE against delta 1 opioid receptor in male ICR mice at a sc dose of 5 umol/kg; assay type: functional, organism-based; procedure, shortened: as §2
[13] = target: Mu-type opioid receptor (Mus musculus) (UniProt P42866); test: Antagonism of antinociceptive effect of morphine against Opioid receptor mu 1 in male ICR mice at a sc dose of 5 umol/kg; assay type: functional, organism-based; procedure, shortened: as §2
[14] = target: Kappa-type opioid receptor (Mus musculus) (UniProt P33534); test: Antagonism of antinociceptive effect of U-50,488 against kOpioid receptor kappa 1 in male ICR mice at a sc dose of 16 umol/kg; assay type: functional, organism-based; procedure, shortened: as §2
[15] = target: Kappa-type opioid receptor (Mus musculus) (UniProt P33534); test: Antagonism of antinociceptive effect of U-50,488 against kOpioid receptor kappa 1 in male ICR mice at a sc dose of 5 umol/kg; assay type: functional, organism-based; procedure, shortened: as §2
[16] = target: Mu-type opioid receptor (Mus musculus) (UniProt P42866); test: Antagonism of antinociceptive effect of morphine against Opioid receptor mu 1 in male ICR mice at a sc dose of 5 umol/kg.; assay type: functional, organism-based; procedure, shortened: as §2

Work on `O=C1/C(=C\c2ccccc2)C[C@@]2(O)[C@H]3Cc4ccc(O)c5c4[C@@]2(CCN3CC2CC2)[C@H]1O5` yielded a Selectivity ratio [1] of 17.5, an ED50 ratio [2] of 16.8 and an ED50 ratio [3] of 5.7. For the same compound, the ED50 ratio [4] was 9.6, the IC50 ratio [5] was 13.1 and the IC50 ratio [6] was 35. It also gave an ED50 ratio [7] of 1.8, an IC50 ratio [8] of 2 and a Selectivity ratio [9] of 2.7.
With `O=C1/C(=C\c2ccc(F)cc2)C[C@@]2(O)C3Cc4ccc(O)c5c4C2(CCN3CC2CC2)[C@H]1O5` (stereo not given in full) the Selectivity ratio [1] was 1.1, the IC50 ratio [5] was 2.23 and the IC50 ratio [6] was 2.01. For the same compound, the IC50 ratio [8] was 1.86 and the Selectivity ratio [9] was 0.9.
Work on `O=C1/C(=C\c2ccc(-c3cccc4ccccc34)cc2)C[C@@]2(O)C3Cc4ccc(O)c5c4C2(CCN3CC2CC2)[C@H]1O5` (stereo not given in full) yielded a Selectivity ratio [1] of 6.9, an IC50 ratio [5] of 1.23 and an IC50 ratio [6] of 12.7. For the same compound, the IC50 ratio [8] was 1.85 and the Selectivity ratio [9] was 10.3.
For `COC(=O)c1ccc(/C=C2/C[C@@]3(O)C4Cc5ccc(O)c6c5C3(CCN4CC3CC3)[C@@H](O6)C2=O)cc1` (stereo not given in full), the Selectivity ratio [1] was 14.6, the IC50 ratio [5] was 3.81 and the IC50 ratio [6] was 14.6. For the same compound, the IC50 ratio [8] was 0.62 and the Selectivity ratio [9] was 3.8.
`O=C1/C(=C\c2ccccc2Cl)C[C@@]2(O)C3Cc4ccc(O)c5c4C2(CCN3CC2CC2)[C@H]1O5` (stereo not given in full) showed a Selectivity ratio [1] of 130, an ED50 ratio [10] of 0.73 and an ED50 ratio [2] of 11.4. For the same compound, the ED50 ratio [3] was 7.1, the ED50 ratio [4] was 7.2 and the ED50 ratio [11] was 0.87. The ED50 ratio [12] was 3.7, the ED50 ratio [13] was 0.53 and the IC50 ratio [5] was 1.34. It also gave an IC50 ratio [6] of 130, an ED50 ratio [7] of 0.9 and an IC50 ratio [8] of 0.85. It also gave a Selectivity ratio [9] of 130.
Work on `O=C1/C(=C\c2cccc([N+](=O)[O-])c2)C[C@@]2(O)C3Cc4ccc(O)c5c4C2(CCN3CC2CC2)[C@H]1O5` (stereo not given in full) yielded a Selectivity ratio [1] of 5.2, an IC50 ratio [5] of 1.15 and an IC50 ratio [6] of 5.18. For the same compound, the IC50 ratio [8] was 0.5 and the Selectivity ratio [9] was 5.2.
`O=C1/C(=C\c2cccc(F)c2)C[C@@]2(O)C3Cc4ccc(O)c5c4C2(CCN3CC2CC2)[C@H]1O5` (stereo not given in full) showed a Selectivity ratio [1] of 12.9, an IC50 ratio [5] of 7.83 and an IC50 ratio [6] of 16.3. For the same compound, the IC50 ratio [8] was 1.26 and the Selectivity ratio [9] was 2.1.
Compound `Cc1ccc(/C=C2/C[C@@]3(O)C4Cc5ccc(O)c6c5C3(CCN4CC3CC3)[C@@H](O6)C2=O)cc1` (stereo not given in full) has a Selectivity ratio [1] of 9.1, an IC50 ratio [5] of 7.05 and an IC50 ratio [6] of 22.3. The IC50 ratio [8] was 2.45 and the Selectivity ratio [9] was 3.2.
Work on `O=C1/C(=C\c2ccc(-c3ccc4ccccc4c3)cc2)C[C@@]2(O)C3Cc4ccc(O)c5c4C2(CCN3CC2CC2)[C@H]1O5` (stereo not given in full) yielded a Selectivity ratio [1] of 11.6, an IC50 ratio [5] of 3.32 and an IC50 ratio [6] of 11.6. For the same compound, the IC50 ratio [8] was 1.07 and the Selectivity ratio [9] was 3.5.
Compound `COc1ccccc1/C=C1/C[C@@]2(O)C3Cc4ccc(O)c5c4C2(CCN3CC2CC2)[C@@H](O5)C1=O` (stereo not given in full) has a Selectivity ratio [1] of 120, an ED50 ratio [14] of 0.84 and an ED50 ratio [2] of 11.1. For the same compound, the ED50 ratio [3] was 5.8, the ED50 ratio [15] was 0.47 and the ED50 ratio [4] was 6.8. For the same compound, the ED50 ratio [11] was 0.8, the ED50 ratio [12] was 2 and the IC50 ratio [5] was 8.49. The IC50 ratio [6] was 120, the ED50 ratio [16] was 1.03 and the IC50 ratio [8] was 1.05. It also gave a Selectivity ratio [9] of 14.1.
`COc1ccc(/C=C2/C[C@@]3(O)C4Cc5ccc(O)c6c5C3(CCN4CC3CC3)[C@@H](O6)C2=O)cc1` (stereo not given in full) showed a Selectivity ratio [1] of 5.5, an IC50 ratio [5] of 3.75 and an IC50 ratio [6] of 5.52. It also gave an IC50 ratio [8] of 0.92 and a Selectivity ratio [9] of 1.5.
With `O=C1/C(=C\c2ccc([N+](=O)[O-])cc2)C[C@@]2(O)C3Cc4ccc(O)c5c4C2(CCN3CC2CC2)[C@H]1O5` (stereo not given in full) the Selectivity ratio [1] was 1.9, the IC50 ratio [5] was 4.42 and the IC50 ratio [6] was 1.9. The IC50 ratio [8] was 1.07 and the Selectivity ratio [9] was 0.4.
Work on `O=C1/C(=C\c2ccccc2F)C[C@@]2(O)C3Cc4ccc(O)c5c4C2(CCN3CC2CC2)[C@H]1O5` (stereo not given in full) yielded a Selectivity ratio [1] of 10.3, an IC50 ratio [5] of 3.86 and an IC50 ratio [6] of 17. It also gave an IC50 ratio [8] of 1.65 and a Selectivity ratio [9] of 4.4.
Compound `COc1cccc(/C=C2/C[C@@]3(O)C4Cc5ccc(O)c6c5C3(CCN4CC3CC3)[C@@H](O6)C2=O)c1` (stereo not given in full) has a Selectivity ratio [1] of 18, an IC50 ratio [5] of 6.44 and an IC50 ratio [6] of 18. For the same compound, the IC50 ratio [8] was 0.95 and the Selectivity ratio [9] was 2.8.
